From ChEMBL document CHEMBL3593171, “Characterization of l-Digitoxosyl-phenanthroviridin from Streptomyces venezuelae ISP5230” (2015)

Test: Cytotoxicity against human NCI60 cells by NCI protocol based assay
Type: functional
In short: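 NCI-60 human tumour cell line panel run per the NCI protocol, with ethanol used as solvent in place of DMSO. Single-dose screen at 10 μM first, then five-dose assay from 10 nM to 100 μM at log10 intervals. Percent growth was plotted against concentration for each cell line, and GI50, TGI and LC50 were calculated from the dose–response curves.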

Row | SMILES | GI50 [µM] | LC50 [µM] | TGI [µM]
1 | Cc1cc(O)c2c3c(ncc2c1)C(=O)c1c(O[C@H]2C[C@@H](O)[C@@H](O)[C@H](C)O2)cccc1C3=O | 2.14 | 18.2 | 5.75
2 | CCCC1C(=O)OC2c3cc(C)cc(O)c3C3=C(C(=O)c4c(O[C@H]5C[C@@H](O)[C@@H](O)[C@H](C)O5)cccc4C3=O)N12 (stereo partly drawn) | 4.79 | 19 | 10
3 | CCCCC1C(=O)OC2c3cc(C)cc(O)c3C3=C(C(=O)c4c(O[C@H]5C[C@@H](O)[C@@H](O)[C@H](C)O5)cccc4C3=O)N12 (stereo partly drawn) | 3.89 | 18 | 8.7
4 | CC(=O)O[C@H]1O[C@@H](n2cc(COC[C@H]3C(=O)OC4c5cc(C)cc(O)c5C5=C(C(=O)c6c(O[C@H]7C[C@@H](O)[C@@H](O)[C@H](C)O7)cccc6C5=O)N43)nn2)[C@@H](OC(C)=O)[C@@H](OC(C)=O)[C@@H]1OC(C)=O (stereo partly drawn) | 3.5 | 11.8 | 7.2
5 | Cc1cc(O)c2c(c1)C1OC(=O)[C@H](COCc3cn(Cc4ccccc4)nn3)N1C1=C2C(=O)c2cccc(O[C@H]3C[C@@H](O)[C@@H](O)[C@H](C)O3)c2C1=O (stereo partly drawn) | 6.1 | 14.9 | 11.9
6 | CC(=O)O[C@@H]1[C@@H](OC(C)=O)[C@H](C)O[C@@H](n2cc(COC[C@H]3C(=O)OC4c5cc(C)cc(O)c5C5=C(C(=O)c6c(O[C@H]7C[C@@H](O)[C@@H](O)[C@H](C)O7)cccc6C5=O)N43)nn2)[C@@H]1OC(C)=O (stereo partly drawn) | 3.1 | 11.6 | 6.8
7 | CC(=O)OC[C@@H]1O[C@@H](n2cc(COC[C@H]3C(=O)OC4c5cc(C)cc(O)c5C5=C(C(=O)c6c(O[C@H]7C[C@@H](O)[C@@H](O)[C@H](C)O7)cccc6C5=O)N43)nn2)[C@H](OC(C)=O)[C@H](OC(C)=O)[C@H]1OC(C)=O (stereo partly drawn) | 3.7 | 10.9 | 6.6
8 | CC(=O)O[C@@H]1[C@@H](OC(C)=O)[C@H](C)O[C@H](n2cc(COC[C@H]3C(=O)OC4c5cc(C)cc(O)c5C5=C(C(=O)c6c(O[C@H]7C[C@@H](O)[C@@H](O)[C@H](C)O7)cccc6C5=O)N43)nn2)[C@@H]1OC(C)=O (stereo partly drawn) | 3.1 | 9.8 | 6.3
9 | Cc1cc(O)c2c(c1)[C@@H]1OC(=O)CN1C1=C2C(=O)c2cccc(O[C@H]3C[C@@H](O)[C@@H](O)[C@H](C)O3)c2C1=O [JADOMYCIN G] | 1.68 | 38.5 | 9.6
10 | Cc1cc(O)c2c(c1)[C@@H]1OC(=O)[C@H](CC(C)C)N1C1=C2C(=O)c2cccc(O[C@H]3C[C@@H](O)[C@@H](O)[C@H](C)O3)c2C1=O [JADOMYCIN L] | 1.82 | 9.3 | 4.1
11 | Cc1cc(O)c2c(c1)[C@@H]1OC(=O)[C@H]([C@H](C)O)N1C1=C2C(=O)c2cccc(O[C@H]3C[C@@H](O)[C@@H](O)[C@H](C)O3)c2C1=O [JADOMYCIN T] | 1.35 | 6.5 | 3.02
